CHO-K1 Ca ag: M1 agonist counterscreen hit in parental CHO-K1 cells; Fluo-8 calcium fluorescence; scaled to maximal ATP response, vehicle zero; activation, % at 3 µM; 360,000 tested, 0.48% active; AID 602248; in the data active = activation above about 15%;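 note: untransfected CHO-K1 host cells lacking M1 receptor as counterscreen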
OX1R antag-1: blocks the human orexin 1 receptor; 330,000 tested, 0.43% active; CHO/OX1R cells, Fluo-8 calcium fluorescence, orexin A; O43613; inhibition, % at 5 µM;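 active = inhibition above its plate's threshold, mean inhibition of all tested compounds on the plate plus 3 SD, cut at about 37% in these data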;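 note: 0% = orexin A challenge wells and 100% = SB-334867-A antagonist wells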
Target sequence (O43613 whole entry, looked up): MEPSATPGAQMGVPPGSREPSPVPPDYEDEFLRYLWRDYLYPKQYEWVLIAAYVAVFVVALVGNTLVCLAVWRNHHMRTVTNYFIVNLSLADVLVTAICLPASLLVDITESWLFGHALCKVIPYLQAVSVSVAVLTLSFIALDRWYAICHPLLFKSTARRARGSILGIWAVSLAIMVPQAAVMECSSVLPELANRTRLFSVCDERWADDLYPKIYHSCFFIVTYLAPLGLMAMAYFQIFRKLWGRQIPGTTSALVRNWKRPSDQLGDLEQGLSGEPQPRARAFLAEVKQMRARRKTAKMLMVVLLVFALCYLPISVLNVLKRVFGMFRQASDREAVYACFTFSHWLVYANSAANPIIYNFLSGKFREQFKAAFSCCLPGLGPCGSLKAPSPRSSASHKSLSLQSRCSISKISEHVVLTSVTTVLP
CHO parental Ca: signal in parental CHO cells, OX1R antagonist counter-screen. parental CHO-K1, ATP-induced calcium, Fluo-8 fluorescence. inhibition, % at 5.6 µM. 330,000 tested, 0.63% active. AID 463079;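 active = inhibition above that plate's mean sample inhibition plus 3 SD, cut at about 26% in these data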;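 note: 0% = ATP-challenged DMSO wells and 100% = DMSO wells without ATP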
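Test system: untransfected parental CHO cell line. Compound: one dose, 5.6 µM nominal. Detection: intracellular calcium via Fluo-8 no-wash fluorescent dye. Measure: % inhibition. Benchmarks: ATP-challenged DMSO wells low, unchallenged DMSO wells high.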
OX1R antag-2: blocks the human orexin 1 receptor; 330,000 tested, 1.8% active; O43613; AID 485270; OX1R-expressing cells, FRET antagonist read-out; inhibition, % at 6.6 µM; in the data active = inhibition mostly above about 38%, no sharp cut-off; inactive = mostly below about 40%;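 note: 0% = agonist challenge alone and 100% = reference antagonist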
CHO-K1 Ca antag: M1 antagonist counterscreen hit in parental CHO-K1 cells; 360,000 tested, 0.6% active; inhibition, % at 3 µM; ATP-induced calcium, Fluo-8 fluorescence;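 active = inhibition above a per-plate cutoff, the plate's mean sample inhibition plus 3 SD, cut at about 24% in these data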;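 note: 0% = DMSO plus EC80 ATP and 100% = DMSO alone without ATP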
M1 PAM parental: M1 PAM counterscreen hit in parental CHO-K1 cells | 360,000 tested, 0.02% active | activation, % at 3 µM | ATP EC20, Fluo-8 calcium fluorescence; 0% at ATP EC20, 100% at ATP max;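 active = activation above the run cutoff, the mean activation of all test compounds plus 3 SD, cut at about 40% in these data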;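 note: peak over basal fluorescence ratio in a 140 s read after ATP addition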
OX1R HTRF conf: OX1R (human) antagonism, HTRF confirmed. shares compounds with OX1R antag-2. OX1R-expressing cells, HTRF antagonist assay. inhibition, % at 6.6 µM. 1,800 tested, 49% active. AID 492964; in the data active = inhibition above about 55%;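 note: CHO cells expressing OX1R stimulated with orexin A at about EC80; 0% = agonist challenge alone and 100% = reference antagonist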
CHO-K1 HTRF: counter-screen for OX1R antagonists: effect in parental CHO-K1 cells | shares compounds with OX1R antag-2 | HTRF counterscreen | inhibition, % at 6.6 µM | 1,800 tested, 48% active | AID 493232; in the data active = inhibition above about 17%;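 note: 0% = agonist challenge with vehicle and 100% = vehicle alone without agonist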
Active calls of the source: *; x = no result shown. Sampled rows, rich in hits. Any-hit rate of the full collection: about 2.9%.

SMILES | CHO-K1 Ca ag | OX1R antag-1 | CHO parental Ca | OX1R antag-2 | CHO-K1 Ca antag | M1 PAM parental | OX1R HTRF conf | CHO-K1 HTRF
CC(=O)Nc1ccc(NC(=O)C(C)OC(=O)CCCOc2ccc(Cl)c(C)c2)cc1 (stereo not drawn) | 6 | 20 | -6 | 85* | 2 | -13 | 78* | 6
Cc1ncsc1CCOC(=O)c1ccc([N+](=O)[O-])cc1 | 4 | -19 | -6 | 82* | -12 | 20 | 29 | 34*
COc1ccc(CNC(=O)c2ccc3c(c2)N(C)C(=O)CS3=O)cc1 (stereo not drawn) | 2 | 3 | 0 | 10 | 15 | -13 | x | x
CN(C(=O)c1cccc(NC(=O)Cc2ccc(NC(=O)C3CCN(C(=O)C4CCCC4)CC3)cc2)c1)C1CC1 | 1 | x | x | x | -15 | 15 | x | x
CCOC(=O)C(=O)N=Nc1c(O)[nH]c2ccccc12 | 3 | -1 | 2 | 91* | -7 | 15 | 46 | 53*
CC1CCN(C(=O)Cn2c3ccc(F)cc3c3nc4n(c(=O)c32)CCCS4)CC1 | 1 | -22 | -11 | 91* | -8 | 17 | 20 | 7
COc1cccc(C(=O)NC2CC3CCCC(C2)N3CC(=O)Nc2ccccc2C(F)(F)F)c1 (stereo not drawn) | 2 | 8 | -19 | 90* | -15 | 0 | 89* | 6
COc1ccc2[nH]c3c(N4CCc5ccccc5C4)ncnc3c2c1 | 11 | 12 | 15 | 52 | 9 | -26 | x | x
Cc1cccc(-c2noc(CN(C(=O)c3ccc(Br)o3)C(C)C)n2)c1 | 0 | -21 | -15 | 35 | 7 | -2 | x | x
Cc1ccc(-n2c3nc(=O)[nH]c(=O)c-3cc3cc([N+](=O)[O-])ccc32)cc1 | 0 | -6 | -12 | 84* | -10 | 17 | 56* | 65*
COc1ccccc1NS(=O)(=O)c1cccc(C(=O)N2CCCCCC2)c1 | 1 | x | x | x | 18 | -22 | x | x
NC(=O)CC(NC(=O)Cc1cccc2ccccc12)c1ccc(NCCN2CCCC2)c([N+](=O)[O-])c1 (stereo not drawn) | 0 | -6 | -8 | 84* | -12 | 13 | 22 | 13
[O-][n+]1onc2c1CCc1nnc(-c3ccccc3)cc1-2 | 0 | -18 | -21 | 151* | -9 | -9 | 39 | 70*
O=C(Cc1ccc([N+](=O)[O-])cc1)NCc1ccc2c(c1)OCO2 | 1 | 9 | -3 | 39 | 0 | 4 | x | x
CC1CCN(C(=O)Cn2c3ccccc3c3nc4n(c(=O)c32)CCCS4)CC1 | 2 | -20 | -16 | 26 | -6 | 18 | x | x
O=C(CSC1=Nc2ccccc2C2CC=NN12)Nc1ccc2c(c1)OCO2 (stereo not drawn) | 1 | x | x | x | -13 | 15 | x | x
COc1ccc(/C(O)=C2/C(=O)C(=O)N(CCN3CCOCC3)C2c2ccccn2)cc1OC (stereo not drawn) | 0 | -10 | -10 | 135* | 1 | 7 | 29 | 28*
O=C(NCc1cccc(Cl)c1)N1CCN(S(=O)(=O)c2ccccc2F)CC1 | 4 | -10 | 1 | 15 | -5 | 13 | x | x
O=C(Oc1ccc([N+](=O)[O-])cc1)C1CC(=O)N(c2ccc3c(c2)OCCO3)C1 (stereo not drawn) | 1 | 13 | -7 | 6 | 10 | -3 | x | x
O=C(CSc1n[nH]c(=O)[nH]c1=O)c1ccc([N+](=O)[O-])cc1 | 0 | -14 | -6 | 134* | 11 | -23 | 56* | 80*
CCOC(=O)C1C(=O)C=C(c2ccc(C)cc2)CC1c1ccccc1 (stereo not drawn) | 0 | -45 | -17 | 28 | -7 | -6 | x | x
CC(C)c1nn2c(N)c(/C=C3\C=Nc4ccccc43)c(=O)nc2s1 | 4 | 2 | -11 | 82* | 1 | -8 | 66* | 9
COCCn1c(C)cc(C(=O)COC(=O)c2ccc([N+](=O)[O-])o2)c1C | 0 | -10 | 1 | 31 | -17 | 10 | x | x
N#CC1(NC(=O)CSc2nnc(-c3ccccc3F)n2N)CCCCC1 | 1 | -13 | -9 | 21 | 0 | 7 | x | x
Cc1[nH]c2ccccc2c1/C=N/Nc1nncn1N | 0 | 21 | -4 | 139* | -19 | 20 | 17 | 10
SMILES | CHO-K1 Ca ag | OX1R antag-1 | CHO parental Ca | OX1R antag-2 | CHO-K1 Ca antag | M1 PAM parental | OX1R HTRF conf | CHO-K1 HTRF
CC(Oc1ccc2ccc(=O)oc2c1)C(=O)N1CCOCC1 (stereo not drawn) | 1 | -4 | -16 | 4 | -2 | 12 | x | x
COc1ccccc1CNC(=O)C1(C)CCN1Cc1ccc(OC(F)(F)F)cc1 (stereo not drawn) | 0 | x | x | x | -7 | 6 | x | x
O=C(COc1ccc(S(=O)(=O)NC2CCCCC2)cc1)NCc1cccnc1 | 0 | -16 | -12 | 6 | -14 | 6 | x | x
S=c1[nH]nc2nnc3ccccc3n12 | 0 | -11 | 2 | 85* | 4 | -12 | 88* | 79*
NS(=O)(=O)c1ccc(N=Cc2c(O)c3ccccc3oc2=O)cc1 | 0 | -15 | -5 | 77* | 2 | -12 | 21 | -11
CC12CCC3c4ccccc4CCC3(CO1)C2 (stereo not drawn) | 0 | x | x | x | 0 | -1 | x | x
N#Cc1cc2cc3c(cc2nc1SCC(=O)N1CCOCC1)OCCO3 | 0 | -10 | -9 | 11 | -4 | -10 | x | x
NS(=O)(=O)c1ccc(CNC(=O)c2cc(-c3ccccn3)nc3ccc(Cl)cc23)cc1 | 2 | 4 | -8 | 84* | -13 | 16 | 59* | 5
COc1ccc(-c2c(-c3ccc(OC)c(C)c3O)n[nH]c2C)cc1 | 1 | -7 | -2 | 7 | -7 | 5 | x | x
Nc1c([N+](=O)[O-])cc(-c2cnc[nH]2)cc1[N+](=O)[O-] | 0 | 3 | 7 | 102* | -9 | 10 | 61* | 102*
O=C(CSc1ccccc1)N1CCc2ccccc21 | 9 | -27 | -21 | 24 | -15 | 17 | x | x
O=C(CNS(=O)(=O)c1ccc(Cl)cc1)N1CCN(c2ccc(F)cc2)CC1 | 6 | -2 | -13 | 8 | -15 | 7 | x | x
CC(=O)Nc1ccc2c(c1)C(=O)c1ccccc1C2=O | 0 | -6 | 0 | 102* | 6 | -4 | 70* | 39*
CCOCCCn1c(=NC(=O)c2cccnc2)c(C(=O)OCC)cc2c(=O)n3ccccc3nc21 | 1 | -35 | -20 | 111* | 6 | -24 | 57* | 59*
CCOC(=O)c1cc2c(=O)n3ccccc3nc2n(CC2CCCO2)c1=NC(C)=O (stereo not drawn) | 1 | -27 | -17 | 108* | -3 | 6 | 39 | 56*
COC(=O)CN1C(=O)N/C(=C/c2ccccc2OC)C1=O | 1 | -17 | -5 | 119* | -13 | -3 | 19 | 6
N#CCCn1c2ccccc2c2nc3ccccc3nc21 | 0 | 2 | -15 | 77* | 4 | -2 | 84* | 1
CC1=CC(C)(C)Nc2ccc(OC(=O)c3cccnc3)cc21 | 1 | -6 | -12 | 16 | -11 | 29 | x | x
CC[N+](CC)(CCCCS(=O)(=O)[O-])CCNP1(=O)C=C(c2ccccc2)OC(c2ccccc2)=C1 | 1 | -2 | -3 | 9 | -18 | 9 | x | x
CCOc1ccc(OCC(=O)c2c(O)c3ccccc3oc2=O)cc1 | 1 | -8 | 5 | 79* | -12 | 17 | 16 | -11

Screens as filed in PubChem.
